MT1-MMP act inh = blocks activation of human MT1-MMP. P50281. HT1080 RFP-PRO-GFP cells, GFP/RFP ratio fluorescence, overnight; percent of plate control window, DMSO zero. GFP/RFP ratio change, % at 20 µM. 360,000 tested, 0.061% active;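 active = GFP/RFP ratio change of at least 30% with cell ATP level not reduced by more than half and red fluorescence within 50% of control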
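Assay system: HT1080 cells carrying an RFP-PRO-GFP reporter | Dosing: Single dose of 20 µM compound, 1% DMSO final | Incubation: Cells overnight before dosing, compound overnight, 37 °C, 5% CO2 | Evaluation: GFP/RFP fluorescence ratio | Control set: DMSO and RFP-L50D-GFP cell wells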
VLA-4 inh = inhibition in a human VLA-4 binding assay; AID 2557; 330,000 tested, 0.2% active; inhibition, % (about 7 µM as worked out from the volumes in the protocol); VLA-4 expressing cells, ligand binding flow cytometry; in the data active = inhibition above about 50%
ABCB6 inh 2 = blocks the human ABCB6 transporter | K562-ABCB6 porphyrin accumulation, flow cytometry, 1 h; active compounds read low | fluorescence ratio to DMSO, % at 10 µM | Q9NP58 | 360,000 tested, 0.19% active | AID 602162;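 active = fluorescence ratio to DMSO below 75%, the collection mean minus 3 SD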;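 also: signal is porphyrin accumulated inside mitochondria; 100% equals median channel fluorescence of DMSO control wells; lower ratio means ABCB6 inhibition with less porphyrin fluorescence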
DAGLB inh = blocks human DAGLB lipase activity; HEK293T DAGLB membrane lysate, EnzChek fluorogenic substrate; inhibition, % at 5.17 µM; 340,000 tested, 0.059% active; in the data active = inhibition above about 34%;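 also: 0% = enzyme with vehicle and 100% = wells lacking enzyme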
Target sequence (Q8NCG7 whole entry, looked up): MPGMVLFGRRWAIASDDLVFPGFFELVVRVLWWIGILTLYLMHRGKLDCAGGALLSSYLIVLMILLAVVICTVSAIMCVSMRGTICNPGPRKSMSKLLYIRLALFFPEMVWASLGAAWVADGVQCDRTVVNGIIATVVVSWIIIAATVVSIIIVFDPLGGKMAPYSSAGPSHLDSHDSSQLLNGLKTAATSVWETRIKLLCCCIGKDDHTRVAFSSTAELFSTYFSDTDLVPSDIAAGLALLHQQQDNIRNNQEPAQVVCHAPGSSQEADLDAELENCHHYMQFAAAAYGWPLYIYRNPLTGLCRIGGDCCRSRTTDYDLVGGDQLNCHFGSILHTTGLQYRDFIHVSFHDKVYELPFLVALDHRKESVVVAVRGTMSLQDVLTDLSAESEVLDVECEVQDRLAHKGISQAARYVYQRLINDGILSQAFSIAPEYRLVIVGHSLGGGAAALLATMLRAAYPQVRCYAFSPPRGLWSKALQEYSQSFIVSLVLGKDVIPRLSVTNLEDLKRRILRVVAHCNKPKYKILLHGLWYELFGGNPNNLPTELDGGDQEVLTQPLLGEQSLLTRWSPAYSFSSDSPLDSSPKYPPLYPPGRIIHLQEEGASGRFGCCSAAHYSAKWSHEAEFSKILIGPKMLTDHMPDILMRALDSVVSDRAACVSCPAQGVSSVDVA
FGF22 binding-1 = binders of recombinant human FGF22 by thermal shift. Q9HCT0. SYPRO orange fluorescence; percent of sucrose octasulfate shift, DMSO zero. activity (Tm shift, normalised), % at 9.99 µM. 340,000 tested, 1.5% active;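 active = mean Tm shift, scaled 0 neutral to 100 positive control, at about 1.3% or above, every replicate too, limit read from the data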
Exocytosis inh = lytic granule exocytosis inhibition. TALL-104 LAMP-1 surface exposure, flow cytometry; cells stimulated with thapsigargin and PMA. inhibition, % at 10 µM. 360,000 tested, 0.66% active;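 active = inhibition above about 55%, limit read from the data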
FGF22 binding-2 = binds human FGF22 shifting its melting temperature; shares compounds with FGF22 binding-1; recombinant FGF22 thermal shift, SYPRO orange fluorescence; thermal shift activity, °C (ΔTm) at 38 µM; 1,000 tested, 2% active;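 active = fitted rise in melting shift crosses a set limit at or below the top valid dose tested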
FGF22 TSA DP = binders of human FGF22 by thermal shift; shares compounds with FGF22 binding-1; Thermal shift assay, SYPRO orange, melting temperature shift; Tm shift (activity), % at 38 µM; 50 tested, under 10 active; AID 743017;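 active = compounds whose fitted dose curve of melting temperature shift rises past a set threshold within the tested doses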
SYPRO no-protein = counter-screen for FGF22 binders: compound-only thermal shift, no protein. AC50, µM (highest dose often 38 µM). AID 743019. 1,000 tested, 2% active. shares compounds with FGF22 binding-1. compound-only SYPRO orange thermal shift counter-screen;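 active = rising signal whose fitted curve reaches the 0.54 level within the top valid dose, showing a melting point, actives reach about 13 µM in these data; inactive = the rest, including activity in the opposite direction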; also: value is where the raw curve crosses a fixed level and not half-maximal
* = called active by the depositor; i = inactive; / = no result given; ! = not confirmed by another sample; [ ] = another dose, or the depositor's remark. Most compounds without a hit are left out; they make up all but 2% or so of the library.

SMILES	MT1-MMP act inh	VLA-4 inh	ABCB6 inh 2	DAGLB inh	FGF22 binding-1	Exocytosis inh	FGF22 binding-2	SYPRO no-protein	others
CN(Cc1c(C(=O)N/N=C/c2ccc(O)cc2)nnn1-c1nonc1N)c1ccccc1	0	1	105	-1	1.9*	6	-0.027	i	FGF22 TSA DP=0
C[C@H](CO)N1C[C@H](C)[C@@H](CN(C)Cc2ccc(C(=O)O)cc2)Oc2cc(/C=C/c3ccccc3)ccc2S1(=O)=O	/	/	/	/	23*	/	0.099[42 µM]	i
C[C@@H]1CN([C@H](C)CO)S(=O)(=O)c2ccc(C#CC3CC3)cc2O[C@@H]1CN(C)C(=O)c1ccccc1	/	/	/	/	0	/	/	/
COc1ccc(NC(=O)Nc2ccc3c(c2)[C@@H]2C[C@H](CC(=O)N4CCc5ccccc5C4)O[C@H](CO)[C@@H]2O3)cc1	/	/	/	/	0	/	/	/
CO[C@@H]1CN(C)C(=O)c2cc(NS(=O)(=O)CC(F)(F)F)ccc2OC[C@@H](C)N(CC2CCCCC2)C[C@@H]1C	/	/	/	/	0	/	/	/
CCN(CCn1cccn1)C(=O)CCc1nnc(Cc2c[nH]c3ccccc23)o1	-3	10	98	0	12*	-1	0.23	i
C[C@@H]1CN([C@@H](C)CO)S(=O)(=O)c2ccc(-c3ccncc3)cc2O[C@@H]1CN(C)C(=O)Nc1ccc(C(F)(F)F)cc1	/	/	/	/	1.5*	/	-0.076	i
CO[C@@H]1CN(C)C(=O)c2ccc(NC(C)=O)cc2OC[C@@H](C)N(Cc2ccccc2F)C[C@H]1C	/	/	/	/	0	/	/	/
CCN(CCn1cccn1)C(=O)CCc1nnc(-c2ccccc2)o1	-1	5	103	3	0	-2	/	/
COc1ccc(C(=O)C2CCCN(Cc3c(F)ccc(F)c3F)C2)c(OC)c1 (centres undefined)	-2	-3	93	-8	0	4	/	/
Cc1ccsc1C(=O)NNC(=O)c1ccc(NS(=O)(=O)c2cccs2)cc1	4	13	100	-4	1.6*	-5	0.021	i
Cc1ccc(S(=O)(=O)N2[C@@H](c3ccc(F)cc3)C(C(=O)O)=CC[C@H]2c2cccc(Cl)c2)cc1	-1	-10	93	1	0	12	/	/
Cc1ccc(-n2ncc(C(=O)Nc3cc(Cl)ccc3Cl)c2C2CCNCC2)cc1	-10	-6	109	0	0	5	/	/
C[C@@H]1CN([C@H](C)CO)C(=O)c2cccc(NS(=O)(=O)c3cccs3)c2O[C@@H]1CN(C)C	/	/	/	/	0	/	/	/
Cn1c(C(=O)NCCc2c[nH]c3ccccc23)cc2sccc21	2	-6	93	-2	1.6*	-1	0.002	i
COc1ccc(NC(=O)Nc2ccc3c(c2)C(=O)N([C@H](C)CO)C[C@H](C)[C@H](CN(C)S(=O)(=O)c2ccccc2)OCCCC[C@@H](C)O3)cc1	/	/	/	/	0	/	/	/
Nc1nc(SCC(=O)Nc2cccc([N+](=O)[O-])c2)n[nH]1	0	-6	103	3	0	-1	/	/
Cc1nc2c(C)cccc2cc1C(=O)N/N=C/c1ccc(O)cc1	3	19	97	-4	2.2*	-5	-0.39	i
COc1ccc(-c2ccc([C@H]3[C@H](CO)N4CCCCN(C(=O)c5ccc6c(c5)OCO6)C[C@@H]34)cc2)cc1	/	/	/	/	1.4*	/	0.037[42 µM]	i
O=C(N/N=C/c1ccc(F)cc1)c1cccc(NC(=O)c2ccc(F)cc2)c1	3	-7	100	1	0	40	/	/
CO[C@@H]1CN(C)C(=O)c2ccc(NC(C)=O)cc2OC[C@@H](C)N(Cc2nccs2)C[C@H]1C	/	/	/	/	0	/	/	/
O=C(O)C1CSC2(CCN(Cc3ccccc3)CC2)N1 (centres undefined)	-2	/	103	-3	39*	0	0.15	i
O=C(CN1CCOCC1)NCC[C@@H]1CC[C@@H](NC(=O)c2ccccc2F)[C@@H](CO)O1	/	/	/	/	0	/	/	/
Cc1[nH]c(=O)[nH]c(=O)c1S(=O)(=O)Nc1cccc([N+](=O)[O-])c1C	1	8	98	-1	4.6*	-5	-0.021	i
COc1ccc2[nH]c3c(c2c1)CCNC3=O	-11	26	99	-1	0	3	/	/
SMILES	MT1-MMP act inh	VLA-4 inh	ABCB6 inh 2	DAGLB inh	FGF22 binding-1	Exocytosis inh	FGF22 binding-2	SYPRO no-protein	others
CC1(C)C(C=C(Cl)Cl)C1C(=O)N/N=C/c1ccccc1F (centres undefined)	1	18	99	-4	0	-11	/	/
COC(=O)C1=C(CS(=O)(=O)c2cc(OC)ccc2OC)NC(=O)NC1c1ccc(O)c(OC)c1 (centres undefined)	-3	7	98	1	1.5*	-3	0.37	i	FGF22 TSA DP=0
COc1ccc(N2CC(C(=O)O)CC2=O)cc1 (centres undefined)	3	4	105	1	0	-4	/	/
CC(=O)c1ccc(NC(=O)Nc2cccnc2)cc1	-3	4	100	2	1.4*	-2	-0.013	i	FGF22 TSA DP=1
COCCCN(C(=O)CCOc1ccc(C(C)(C)C)cc1)c1c(N)n(Cc2ccccc2)c(=O)[nH]c1=O	-1	16	102	6	0	-2	/	/
C[C@@H]1CN([C@H](C)CO)C(=O)c2cccc(NC(=O)C3CC3)c2O[C@@H]1CN(C)S(=O)(=O)c1ccc(Cl)cc1	/	/	/	/	0	/	/	/
O=C(Nc1cc([N+](=O)[O-])ccc1N1CCCC1)c1ccco1	6	32	94	2	0	-1	/	/
C[C@H]1CN([C@@H](C)CO)C(=O)CCCn2cc(nn2)CO[C@H]1CN(C)C(=O)NC1CCCC1	/	/	/	/	0	/	/	/
COc1ccc(C(=O)N2CCCCC2)cc1S(=O)(=O)Nc1cccc(C(=O)O)c1	-3	3	97	2	1.7*	1	0.22	11µM*
C[C@H](CO)N1C[C@H](C)[C@@H](CN(C)C(=O)Nc2ccc3c(c2)OCO3)Oc2c(NC(=O)c3cnccn3)cccc2C1=O	/	/	/	/	6.3*	/	0.054[42 µM]	i
CC(C)c1c(C(=O)N/N=C/c2c[nH]c3ccccc23)nnn1-c1nonc1N	-2	2	89	0	2.3*	13	/	i	FGF22 TSA DP=1
CCNC(=O)Nc1ccc2c(c1)C(=O)N(C)[C@H]1CC[C@H](CC(=O)NCc3ccc(F)cc3)O[C@H]1CO2	/	/	/	/	28*	/	-0.024	i
CC(/C=N/NC(=O)CSc1nc2ccccc2n1C)=C\c1ccco1	-3	7	97	9	/	4	/	/
COc1cc2c(cc1OC)C(c1c(Cl)cccc1Cl)=NCC2	2	/	94	/	0	0	/	/
C[C@H]1CN([C@@H](C)CO)S(=O)(=O)c2ccc(C#Cc3ccccc3F)cc2O[C@@H]1CN(C)C(=O)Cc1cccnc1	/	/	/	/	8.3*	/	0.11[42 µM]	i

From PubChem
